Data on 18 compounds can be found in ChEMBL document CHEMBL1938272 (Bioorg Med Chem, 2012).

Test [1] relates to RAW264.7. In words: Antiinflammatory activity in mouse RAW264.7 cells assessed as inhibition of LPS-induced NO production at 40 uM preincubated for 30 mins before LPS challenge by Griess method.
Test [2] deals with T1, Aromatase (Homo sapiens, UniProt P11511).
T1 sequence (P11511 whole entry): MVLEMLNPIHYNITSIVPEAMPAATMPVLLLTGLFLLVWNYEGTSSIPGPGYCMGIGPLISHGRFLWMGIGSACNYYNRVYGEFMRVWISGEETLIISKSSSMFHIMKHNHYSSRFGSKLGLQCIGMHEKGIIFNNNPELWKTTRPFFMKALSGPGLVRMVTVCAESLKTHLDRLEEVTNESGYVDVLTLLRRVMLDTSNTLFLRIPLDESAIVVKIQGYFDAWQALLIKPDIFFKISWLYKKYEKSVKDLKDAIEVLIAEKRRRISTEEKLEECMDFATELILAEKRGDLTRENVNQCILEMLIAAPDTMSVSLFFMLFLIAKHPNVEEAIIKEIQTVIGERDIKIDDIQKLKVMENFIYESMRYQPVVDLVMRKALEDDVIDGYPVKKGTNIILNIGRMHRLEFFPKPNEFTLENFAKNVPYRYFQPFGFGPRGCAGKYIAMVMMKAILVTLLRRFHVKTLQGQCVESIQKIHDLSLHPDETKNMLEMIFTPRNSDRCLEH

The target in test [3] is NAD(P)H dehydrogenase [quinone] 1 (Mus musculus) (UniProt Q64669). In words: Induction of QR1 activity in mouse TAOc1 mutant Hepa cells using MTT as substrate by spectrophotometry. It is filed as cell-based.
NAD(P)H dehydrogenase [quinone] 1 (Mus musculus), sequence (Q64669 whole entry): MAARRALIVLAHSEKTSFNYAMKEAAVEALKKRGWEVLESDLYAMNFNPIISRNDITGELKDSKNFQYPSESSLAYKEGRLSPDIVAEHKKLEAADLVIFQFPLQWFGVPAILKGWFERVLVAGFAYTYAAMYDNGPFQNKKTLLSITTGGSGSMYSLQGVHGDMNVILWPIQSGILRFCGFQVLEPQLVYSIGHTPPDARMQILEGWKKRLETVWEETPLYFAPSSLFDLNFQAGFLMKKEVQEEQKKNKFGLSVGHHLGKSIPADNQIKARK
The target of test [4] is T1, Aromatase. Particulars: 2 h, read-out: Imax.
Test [5] has as its target NAD(P)H dehydrogenase [quinone] 1 (Mus musculus) (UniProt Q64669). In words: Induction of QR1 activity in mouse BPrc1 cells using MTT as substrate by spectrophotometry. The test is classed as cell-based.
Test [6] relates to MCF7. In words: Antiproliferative activity against human MCF7 cells after 72 hrs by SRB assay. It is filed as functional, cell-based. Particulars: MCF7, 72 h. A digest of the protocol: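 MCF-7 breast cancer cells exposed to serially diluted compounds (DMSO) for 72 h at 37 °C in CO2 incubator; fixed with 10% trichloroacetic acid, stained with 0.4% SRB, OD read at 515 nm. Zero-day control of 1 × 10^4 cells per well processed after 30 min. Survival = (OD test − OD zero-day)/(OD control − OD zero-day) × 100; IC50 from survival.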

The target in test [7] is NAD(P)H dehydrogenase [quinone] 1 (Mus musculus) (UniProt Q64669). In words: Induction of QR1-mediated cytoprotective activity in mouse TAOc1 mutant Hepa cells at 50 uM assessed as cell survival. The test is classed as cell-based.
Test [8] shares this target. In words: Induction of QR1-mediated cytoprotective activity in mouse Hepa-1c1c7 cells at 50 uM assessed as cell survival. The test is classed as cell-based.
Test [9] shares this target. In words: Induction of QR1-mediated cytoprotective activity in mouse BPrc1 cells at 50 uM assessed as cell survival. It is filed as cell-based.
Test [10] relates to Radical scavenging activity. In words: Antioxidant activity assessed as DPPH free radical scavenging activity at 400 uM after 30 mins by spectrophotometry. The test is classed as functional.
The nature of test [11]: Inhibition of TNFalpha-activated NF-kappaB expressed in HEK293 cells by luciferase reporter gene assay. The test is classed as cell-based.
For test [12], the target named is NAD(P)H dehydrogenase [quinone] 1 (Mus musculus) (UniProt Q64669). In words: Induction of QR1 activity in mouse Hepa-1c1c7 cells using MTT as substrate by spectrophotometry. It is filed as cell-based. A digest of the protocol: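 Mouse hepatoma Hepa 1c1c7 cells were incubated with compound, then permeabilised with digitonin. QR1 activity was read as MTT reduction to formazan at 595 nm, with crystal violet total protein run in parallel. Induction ratio is activity versus control; CD is the concentration doubling activity, derived only when the ratio is above 2.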

Test [13] deals with HEK293. In words: Inhibition of TNFalpha-activated NF-kappaB expressed in HEK293 cells at 50 uM by luciferase reporter gene assay. It is filed as cell-based.
The test system of test [14] is RAW264.7. In words: Antiinflammatory activity in mouse RAW264.7 cells assessed as inhibition of LPS-induced NO production preincubated for 30 mins before LPS challenge measured after 24 hrs by Griess method. It is filed as functional, cell-based.

`Clc1ccc(Cl)c(-c2nsc(-c3cc(Cl)ccc3Cl)n2)c1`: the inhibition at 40 µM in test [1] amounted to 17.9%. Also, the results for the IC50 in test [2] and in [6] were more than 50 µM and 17.8 µM, respectively. For the same compound, the CD was 41 µM in test [3] and 44.5 µM in test [5]. Moreover, the inhibition at 50 µM in test [4] was determined as 16.6%. The Survival in test [7] stood at 82.8%; in test [8] it was 88.1%; in [9] it was 94.7%. In [10], the inhibition worked out at 1%.

Take `c1ccc(-c2nsc(-c3ccccc3)n2)cc1`: the inhibition at 40 µM in test [1] turned out to be 55.7%. The IC50 was more than 50 µM in [2], 24.4 µM in [6] and 47.4 µM in test [11]. For the same compound, the CD in test [3] is 18.6 µM; in test [5], 49.7 µM. For the same compound, in [4], the inhibition at 50 µM worked out at 60.2%. For the same compound, the Survival in test [7] worked out at 85.9%; in [8] it was 50.3%; in [9], 77.8%.

Regarding `Ic1cccc(-c2nsc(-c3cccc(I)c3)n2)c1`, the inhibition at 40 µM in test [1] is 15.6%. For the same compound, the IC50 is more than 50 µM in [2] and 37.1 µM in [6]. For the same compound, the inhibition at 50 µM in [4] was found to be 30.6%. Besides, the CD in [12] worked out at 3.1 µM. Also, the inhibition is 0% in [13] and 14.3% in [10]. For the same compound, the Survival in test [7] came out at 73.6%; in test [8], 103%; in test [9], 77.3%.

Turning to `Cc1ccc(Cl)cc1-c1nsc(-c2cc(Cl)ccc2C)n1`, the inhibition at 40 µM in test [1] was determined as 25.9%. The IC50 was more than 50 µM in test [2] and 29 µM in test [6]. Also, the CD in test [3] came out at 2 µM; in test [5] it was 4.4 µM; in [12], 0.47 µM. Further, the inhibition at 50 µM in [4] was 22%. Besides, the figures for the inhibition in test [13] and in test [10] were 29.7% and 1.3%, respectively. In addition, the Survival in [7] stood at 80.2%; in test [8] it was 37.9%; in test [9], 91.5%.

Turning to `Nc1ccc(-c2nsc(-c3ccc(N)cc3)n2)cc1`, the IC50 stood at 26.5 µM in test [2], 23.3 µM in test [14], 30.8 µM in test [6] and 7.6 µM in [11]. Also, the inhibition at 50 µM in test [4] turned out to be 70.4%. Further, in test [8], the Survival turned out to be 66.1%.

In the case of `Clc1ccccc1-c1nsc(-c2ccccc2Cl)n1`, the inhibition at 40 µM in test [1] was -5.9%. The IC50 was more than 50 µM in test [2] and 35.8 µM in test [6]. Besides, the results for the CD in [3] and in test [5] were 44.3 µM and 34.6 µM, respectively. Besides, in test [4], the inhibition at 50 µM worked out at 49.7%. Also, the Survival in test [7] is 100%; in test [8], 75.2%; in test [9] it was 83.8%. Moreover, the inhibition in test [10] was determined as 2.8%.

`CC(C)(C)c1ccc(-c2nsc(-c3ccc(C(C)(C)C)cc3)n2)cc1`: in test [1], the inhibition at 40 µM stood at 0.5%. Besides, the IC50 in test [2] is more than 50 µM. In addition, the inhibition at 50 µM in test [4] was determined as 43.5%. This compound displayed a CD in [12] of 27.7 µM. Moreover, the inhibition in test [13] was determined as 0%; in test [10], 2.9%. Besides, the Survival was found to be 74.1% in test [7], 47.5% in test [8] and 85.1% in test [9].

As to `Clc1cccc(-c2nsc(-c3cccc(Cl)c3Cl)n2)c1Cl`, the inhibition at 40 µM in [1] worked out at 21.4%. For the same compound, the IC50 in [2] was more than 50 µM; in test [6], 10.2 µM. In addition, the inhibition at 50 µM in test [4] turned out to be 45.9%. This compound also displayed a CD in test [12] of 2 µM. The inhibition turned out to be 0% in test [13] and 11.1% in [10]. Also, the figures for the Survival in test [7], in test [8] and in test [9] were 74.5%, 47% and 56.3%, respectively.

As for `Clc1ccc(-c2nsc(-c3ccc(Cl)cc3)n2)cc1`, the inhibition at 40 µM in test [1] amounted to 5.1%. For the same compound, in [2], the IC50 is more than 50 µM. The inhibition at 50 µM in [4] is 9.7%. This compound also came in with a CD in test [12] of 4 µM. Also, the values for the inhibition in [13] and in test [10] were 0% and 2.7%, respectively. Moreover, the Survival in [7] was found to be 77.8%; in [8] it was 78.3%; in test [9], 79.3%.

Take `Oc1cccc(-c2nsc(-c3cccc(O)c3)n2)c1`: the inhibition at 40 µM in [1] amounted to 47.4%. Further, the values for the IC50 in [2] and in [11] were more than 50 µM and 38.1 µM, respectively. Also, in test [4], the inhibition at 50 µM is 24.4%. In addition, the Survival in test [7] was 63.7%; in [8], 4%; in test [9], 94.3%.

For `Oc1ccc(/C=C\c2cc(O)cc(O)c2)cc1`, the CD in [5] was 49.7 µM. Also, the Survival in test [7] was 100%; in [8], 89.3%; in [9] it was 77.8%.

With `Cc1cc(Cl)ccc1-c1nsc(-c2ccc(Cl)cc2C)n1`, in [1], the inhibition at 40 µM was 10.1%. In addition, the IC50 in test [2] is more than 50 µM; in test [6], 39.5 µM. Besides, the CD in [3] came to 3.8 µM; in [5], 2.8 µM; in test [12], 0.44 µM. The inhibition at 50 µM in test [4] came to 35.3%. Also, the inhibition amounted to 0% in test [13] and 3.7% in test [10]. For the same compound, the Survival is 71% in [7], 77.3% in test [8] and 94.7% in test [9].

In the case of `Brc1cccc(-c2nsc(-c3cccc(Br)c3)n2)c1`, in [1], the inhibition at 40 µM was 22.8%. The IC50 in [2] was more than 50 µM; in test [6], 31 µM. The CD in test [3] is 2.5 µM; in test [5] it was 6.5 µM; in test [12] it was 0.059 µM. The inhibition at 50 µM in test [4] was found to be 48.4%. The inhibition in [13] was determined as 0%; in test [10], 1%. Besides, the Survival in [7] worked out at 77.7%; in [8] it was 79.3%; in test [9] it was 92.3%.

For `Cc1cccc(-c2nsc(-c3cccc(C)c3)n2)c1`, in [1], the inhibition at 40 µM stood at 0.9%. Also, the IC50 in test [2] is more than 50 µM; in [6], 22.1 µM; in [11], 0.8 µM. Also, the inhibition at 50 µM in test [4] worked out at 32.9%. Also, the CD in [12] worked out at 4 µM. Also, the values for the Survival in test [7], in test [8] and in [9] were 94.9%, 33.7% and 100%, respectively. In test [10], the inhibition came to 1.9%.

For the compound `Ic1ccccc1-c1nsc(-c2ccccc2I)n1`, in test [1], the inhibition at 40 µM was 30%. Also, the IC50 in test [2] was more than 50 µM; in test [14], 30 µM. The CD turned out to be 6.3 µM in [3] and 8.1 µM in test [5]. In test [4], the inhibition at 50 µM turned out to be 39.4%. Further, the values for the Survival in [7], in test [8] and in test [9] were 69.8%, 48.8% and 95.1%, respectively. Moreover, the inhibition in test [10] worked out at 3.4%.

As to `COc1cccc(-c2nsc(-c3cccc(OC)c3)n2)c1`, the inhibition at 40 µM in test [1] came to 17.6%. The IC50 in test [2] is more than 50 µM; in test [6] it was 24.2 µM; in [11], 0.4 µM. Moreover, the inhibition at 50 µM in [4] was determined as 26.6%. For the same compound, the CD in test [12] came to 4.03 µM. Further, the inhibition is 93.9% in [13] and -2.1% in test [10]. Moreover, the Survival in test [7] amounted to 76.3%; in test [8], 63.7%; in [9], 97.1%.

With `Cc1c(Cl)cccc1-c1nsc(-c2cccc(Cl)c2C)n1`, the inhibition at 40 µM in test [1] was found to be 24.5%. For the same compound, the values for the IC50 in test [2] and in test [6] were more than 50 µM and 30.3 µM, respectively. Besides, the CD in [3] turned out to be 48.7 µM; in test [5], 38.2 µM; in [12], 4 µM. Besides, the inhibition at 50 µM in [4] stood at 19.8%. Also, the inhibition in [13] came to 20.3%; in [10], 2.3%. For the same compound, the Survival in test [7] was 68%; in test [8], 96%; in [9], 100%.

Consider `Oc1ccc(-c2nsc(-c3ccc(O)cc3)n2)cc1`, for which, in test [1], the inhibition at 40 µM is 93.7%. In addition, the IC50 in [2] is more than 50 µM; in test [14], 13.5 µM; in [6], 4.7 µM; in test [11], 19.3 µM. In addition, the inhibition at 50 µM in test [4] was 50.4%. The Survival in test [8] was determined as 36.5%. In addition, in test [10], the inhibition is 3.4%.
